What was measured:
Aeromonas hydrophila = assay: Antibacterial activity against Aeromonas hydrophila OCC 778 after 18 hrs; type: functional; conditions: OCC 778, 18 h
Summary of the method: (§1)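 Broth microdilution in Nutrient Broth No. 2; stocks in ethanol diluted to 0.01–128 µg/ml (triclosan) or 0.25–256 µg/ml (glycosides). Overnight 37 °C NB2 cultures diluted 1 in 10^4 in saline and added to the dilutions. Incubation at 37 °C with agitation, OD read every 15 min; MIC is the lowest concentration preventing any OD rise after 18 h.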

Citrobacter freundii [1] = assay: Antibacterial activity against Citrobacter freundii OCC 851 after 18 hrs; type: functional; conditions: OCC 851, 18 h; summary of the method: as §1
Cronobacter sakazakii = assay: Antibacterial activity against Cronobacter sakazakii 29544 after 18 hrs; type: functional; conditions: Cronobacter sakazakii, 29544, 18 h; summary of the method: as §1
Klebsiella aerogenes [2] = assay: Antibacterial activity against Enterobacter aerogenes ATCC 13048 after 18 hrs; type: functional; conditions: ATCC 13048, 18 h; summary of the method: as §1
[3] = Antibacterial activity against Enterobacter cloacae ATCC 13047 after 18 hrs; type: functional, Enterobacter cloacae subsp. cloacae; conditions: ATCC 13047, 18 h; summary of the method: as §1
Escherichia coli [4] = assay: Antibacterial activity against Escherichia coli ATCC 8739 after 18 hrs; type: functional; conditions: ATCC 8739, 18 h; summary of the method: as §1
Escherichia coli [5] = assay: Antibacterial activity against Escherichia coli ATCC 10536 after 18 hrs; type: functional; conditions: ATCC 10536, 18 h; summary of the method: as §1
Escherichia coli [6] = assay: Antibacterial activity against Escherichia coli ATCC 11775 after 18 hrs; type: functional; summary of the method: as §1
Escherichia coli [7] = assay: Antibacterial activity against Escherichia coli ATCC 25922 after 18 hrs; type: functional; conditions: ATCC 25922, 18 h; summary of the method: as §1
Escherichia coli [8] = assay: Antibacterial activity against Escherichia coli ATCC 35218 after 18 hrs; type: functional; conditions: ATCC 35218, 18 h; summary of the method: as §1
Escherichia coli [9] = assay: Antibacterial activity against Escherichia coli 700728 after 18 hrs; type: functional; conditions: Escherichia coli, 700728, 18 h; summary of the method: as §1
Escherichia coli [10] = assay: Antibacterial activity against Escherichia coli NCTC 13216 after 18 hrs; type: functional; conditions: NCTC 13216, 18 h; summary of the method: as §1
Escherichia coli [11] = assay: Antibacterial activity against Escherichia coli OCC 122 after 18 hrs; type: functional; conditions: OCC 122, 18 h; summary of the method: as §1
Escherichia hermannii = assay: Antibacterial activity against Escherichia hermannii 33650 after 18 hrs; type: functional; conditions: Atlantibacter hermannii, 33650, 18 h; summary of the method: as §1
Hafnia alvei = assay: Antibacterial activity against Hafnia alvei 13337 after 18 hrs; type: functional; conditions: Hafnia alvei, 13337, 18 h; summary of the method: as §1
Klebsiella aerogenes [12] = assay: Antibacterial activity against Klebsiella aerogenes NCTC 8167 after 18 hrs; type: functional; conditions: NCTC 8167, 18 h; summary of the method: as §1
Klebsiella pneumoniae [13] = assay: Antibacterial activity against Klebsiella pneumoniae ATCC 10031 after 18 hrs; type: functional; conditions: ATCC 10031, 18 h; summary of the method: as §1
Proteus mirabilis = assay: Antibacterial activity against Proteus mirabilis ATCC 12453 after 18 hrs; type: functional; conditions: ATCC 12453, 18 h; summary of the method: as §1
Proteus vulgaris = assay: Antibacterial activity against Proteus vulgaris OCC 195 after 18 hrs; type: functional; conditions: OCC 195, 18 h; summary of the method: as §1
Pseudomonas aeruginosa = assay: Antibacterial activity against Pseudomonas aeruginosa ATCC 27853 after 18 hrs; type: functional; conditions: ATCC 27853, 18 h; summary of the method: as §1
Klebsiella pneumoniae [14] = assay: Antibacterial activity against Klebsiella pneumoniae ATCC 13883 after 18 hrs; type: functional; conditions: ATCC 13883, 18 h; summary of the method: as §1
Citrobacter freundii [15] = assay: Antibacterial activity against Citrobacter freundii 8090 after 18 hrs; type: functional; conditions: Citrobacter freundii, 8090, 18 h; summary of the method: as §1
Serratia marcescens = assay: Antibacterial activity against Serratia marcescens OCC 217 after 18 hrs; type: functional; conditions: OCC 217, 18 h; summary of the method: as §1
Bacillus cereus = assay: Antibacterial activity against Bacillus cereus ATCC 14579 after 18 hrs; type: functional; conditions: ATCC 14579, 18 h; summary of the method: as §1
Bacillus subtilis = assay: Antibacterial activity against Bacillus subtilis NCTC 10073 after 18 hrs; type: functional; conditions: NCTC 10073, 18 h; summary of the method: as §1
Enterococcus faecalis [16] = assay: Antibacterial activity against Enterococcus faecalis ATCC 29212 after 18 hrs; type: functional; conditions: ATCC 29212, 18 h; summary of the method: as §1
Enterococcus faecalis [17] = assay: Antibacterial activity against Enterococcus faecalis ATCC 33186 after 18 hrs; type: functional; conditions: ATCC 33186, 18 h; summary of the method: as §1
Enterococcus faecium = assay: Antibacterial activity against Enterococcus faecium ATCC 19434 after 18 hrs; type: functional; conditions: ATCC 19434, 18 h; summary of the method: as §1
Staphylococcus aureus [18] = assay: Antibacterial activity against Staphylococcus aureus ATCC 6538 after 18 hrs; type: functional; conditions: ATCC 6538, 18 h; summary of the method: as §1
Staphylococcus aureus [19] = assay: Antibacterial activity against Staphylococcus aureus ATCC 6538P after 18 hrs; type: functional; summary of the method: as §1
Staphylococcus aureus [20] = assay: Antibacterial activity against Staphylococcus aureus ATCC 9144 after 18 hrs; type: functional; conditions: ATCC 9144, 18 h; summary of the method: as §1
Staphylococcus aureus [21] = assay: Antibacterial activity against Staphylococcus aureus ATCC 25923 after 18 hrs; type: functional; conditions: ATCC 25923, 18 h; summary of the method: as §1
Staphylococcus aureus [22] = assay: Antibacterial activity against Staphylococcus aureus ATCC 29213 after 18 hrs; type: functional; conditions: ATCC 29213, 18 h; summary of the method: as §1
Staphylococcus aureus [23] = assay: Antibacterial activity against Staphylococcus aureus NCTC 13758 after 18 hrs; type: functional; conditions: NCTC 13758, 18 h; summary of the method: as §1
Staphylococcus aureus [24] = assay: Antibacterial activity against Staphylococcus aureus OCC 104 after 18 hrs; type: functional; conditions: OCC 104, 18 h; summary of the method: as §1
Staphylococcus aureus [25] = assay: Antibacterial activity against Staphylococcus aureus OCC 106 after 18 hrs; type: functional; conditions: OCC 106, 18 h; summary of the method: as §1
[26] = test system: Staphylococcus epidermidis; assay: Antibacterial activity against Staphylococcus epidermidis 155 after 18 hrs; type: functional; conditions: Staphylococcus epidermidis, 155, 18 h; summary of the method: as §1
[27] = test system: Staphylococcus epidermidis; assay: Antibacterial activity against Staphylococcus epidermidis ATCC 12228 after 18 hrs; type: functional; conditions: ATCC 12228, 18 h; summary of the method: as §1
[28] = test system: Staphylococcus epidermidis; assay: Antibacterial activity against Staphylococcus epidermidis ATCC 14990 after 18 hrs; type: functional; conditions: ATCC 14990, 18 h; summary of the method: as §1
[29] = test system: Staphylococcus haemolyticus; assay: Antibacterial activity against Staphylococcus haemolyticus OCC 2223 after 18 hrs; type: functional; conditions: OCC 2223, 18 h
Summary of the method: (§2)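 Broth microdilution in Nutrient Broth No. 2. Ethanol stocks were diluted in broth to 0.01–128 µg/ml for triclosan and 0.25–256 µg/ml for glycosides. Overnight 37°C NB2 cultures were diluted 1 in 10^4 in saline and added to the wells. Plates were incubated at 37°C with OD read every 15 min after agitation. MIC was the lowest concentration giving no OD increase at 18 h.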

[30] = test system: Staphylococcus saprophyticus; assay: Antibacterial activity against Staphylococcus saprophyticus ATCC 15305 after 18 hrs; type: functional; conditions: ATCC 15305, 18 h; summary of the method: as §2
Streptococcus agalactiae = assay: Antibacterial activity against Streptococcus agalactiae OCC 182 after 18 hrs; type: functional; conditions: OCC 182, 18 h; summary of the method: as §2
Streptococcus pneumoniae [31] = assay: Antibacterial activity against Streptococcus pneumoniae 6305 after 18 hrs; type: functional; conditions: Streptococcus pneumoniae, 6305, 18 h; summary of the method: as §2
Streptococcus pneumoniae [32] = assay: Antibacterial activity against Streptococcus pneumoniae ATCC 49619 after 18 hrs; type: functional; conditions: ATCC 49619, 18 h; summary of the method: as §2
Streptococcus pyogenes = assay: Antibacterial activity against Streptococcus pyogenes ATCC 19615 after 18 hrs; type: functional; conditions: ATCC 19615, 18 h; summary of the method: as §2
Streptococcus viridans = assay: Antibacterial activity against Streptococcus viridans OCC 234 after 18 hrs; type: functional; conditions: OCC 234, 18 h; summary of the method: as §2
[33] = test system: Salmonella enterica subsp. enterica serovar Abony; assay: Antibacterial activity against Salmonella enterica subspecies enterica serotype Abony NCTC 6017 after 18 hrs; type: functional; conditions: NCTC 6017, 18 h; summary of the method: as §1
[34] = Antibacterial activity against Salmonella enterica subspecies enterica serotype Arizonae OCC 706 after 18 hrs; type: functional, Salmonella enterica subsp. enterica serovar Arizonae; conditions: OCC 706, 18 h; summary of the method: as §1
[35] = Antibacterial activity against Salmonella enterica subspecies enterica serotype Dublin OCC 627 after 18 hrs; type: functional, Salmonella enterica subsp. enterica serovar Dublin; conditions: OCC 627, 18 h; summary of the method: as §1
Salmonella enteritidis = assay: Antibacterial activity against Salmonella enterica subspecies enterica serotype Enteritidis 13076 after 18 hrs; type: functional, Salmonella enterica subsp. enterica serovar Enteritidis; conditions: Salmonella enterica, 13076, 18 h; summary of the method: as §1
[36] = Antibacterial activity against Salmonella enterica subspecies enterica serotype Indiana OCC 597 after 18 hrs; type: functional, Salmonella enterica subsp. enterica serovar Indiana; conditions: OCC 597, 18 h; summary of the method: as §1
[37] = Antibacterial activity against Salmonella enterica subspecies enterica serotype Infantis OCC 2133 after 18 hrs; type: functional, Salmonella enterica subsp. enterica serovar Infantis; conditions: OCC 2133, 18 h; summary of the method: as §1
[38] = Antibacterial activity against Salmonella enterica subspecies enterica serotype Nottingham NCTC 7832 after 18 hrs; type: functional, Salmonella enterica subsp. enterica serovar Nottingham; conditions: NCTC 7832, 18 h; summary of the method: as §1
[39] = Antibacterial activity against Salmonella enterica subspecies enterica serotype Poona NCTC 4840 after 18 hrs; type: functional, Salmonella enterica subsp. enterica serovar Poona; conditions: NCTC 4840, 18 h; summary of the method: as §1
[40] = Antibacterial activity against Salmonella enterica subspecies enterica serotype Pullorum OCC 273 after 18 hrs; type: functional, Salmonella enterica subsp. enterica serovar Pullorum; conditions: OCC 273, 18 h; summary of the method: as §1
Salmonella typhimurium = assay: Antibacterial activity against Salmonella enterica subspecies enterica serotype typhimurium ATCC 14028 after 18 hrs; type: functional, Salmonella enterica subsp. enterica serovar Typhimurium; conditions: ATCC 14028, 18 h; summary of the method: as §1
[41] = Antibacterial activity against Salmonella enterica subspecies enterica serotype Virchow NCTC 5742 after 18 hrs; type: functional, Salmonella enterica subsp. enterica serovar Virchow; conditions: NCTC 5742, 18 h; summary of the method: as §1

Measured: MIC

OC[C@H]1O[C@@H](Oc2cc(Cl)ccc2Oc2ccc(Cl)cc2Cl)[C@H](O)[C@@H](O)[C@@H]1O
64 µg/mL: Citrobacter freundii [1] | Cronobacter sakazakii | Klebsiella aerogenes [2] | Proteus vulgaris | Citrobacter freundii [15] | [30]
> 256 µg/mL: Aeromonas hydrophila | Pseudomonas aeruginosa | Serratia marcescens | Enterococcus faecium
16 µg/mL: [3] | Escherichia hermannii | Proteus mirabilis | Enterococcus faecalis [16] | Enterococcus faecalis [17] | [29]
4 to 8 µg/mL: Staphylococcus aureus [18] | Staphylococcus aureus [19] | Staphylococcus aureus [20] | Staphylococcus aureus [21] | Staphylococcus aureus [22] | Staphylococcus aureus [23] | Staphylococcus aureus [24] | Staphylococcus aureus [25]
8 to 64 µg/mL: Escherichia coli [4] | Escherichia coli [5] | Escherichia coli [6] | Escherichia coli [7] | Escherichia coli [8] | Escherichia coli [9] | Escherichia coli [10] | Escherichia coli [11]
32 µg/mL: Klebsiella aerogenes [12] | Streptococcus pyogenes
256 µg/mL: Bacillus cereus | Bacillus subtilis | Streptococcus agalactiae | Streptococcus viridans
128 µg/mL: Streptococcus pneumoniae [31] | Streptococcus pneumoniae [32]
8 to 16 µg/mL: [26] | [27] | [28]
0.5 µg/mL: Klebsiella pneumoniae [13] | Klebsiella pneumoniae [14]
4 µg/mL: Hafnia alvei
16 to 32 µg/mL: all other assays above

— ChEMBL document CHEMBL4325893, “Synthesis and antibacterial profiles of targeted triclosan derivatives” (2019)
